{"source": "ChEMBL document CHEMBL3124822", "about": "“Discovery of a rapidly metabolized, long-acting β(2) adrenergic receptor agonist with a short onset time incorporating a sulfone group suitable for once-daily dosing” (J Med Chem, 2014)", "key": {"Hepatocyte [1]": {"tested_on": "Hepatocyte", "assay": "Drug metabolism in human hepatocytes assessed as metabolite M1 formation at 12.5 uM after 2 hrs by LC-MS/MS analysis", "assay_type": "ADME, cell-based", "outline": "(§1)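 Human hepatocytes incubated with substrate at 12.5 μM for 2 h. Products characterized by LC–MS/MS on a C18 column, 5–95% acetonitrile gradient in water with 0.1% formic acid over 8 min. Metabolites numbered by elution order. Abundance is semiquantitative from peak heights (low/medium/high), assuming equal analyte response.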"}, "Hepatocyte [2]": {"tested_on": "Hepatocyte", "assay": "Drug metabolism in human hepatocytes assessed as metabolite M10 formation at 12.5 uM after 2 hrs by LC-MS/MS analysis", "assay_type": "ADME, cell-based", "outline": "as §1"}, "Cytochrome P450 3A4": {"biological_target": "Cytochrome P450 3A4 (Homo sapiens, UniProt P08684)", "sequence (P08684 whole entry, canonical isoform)": "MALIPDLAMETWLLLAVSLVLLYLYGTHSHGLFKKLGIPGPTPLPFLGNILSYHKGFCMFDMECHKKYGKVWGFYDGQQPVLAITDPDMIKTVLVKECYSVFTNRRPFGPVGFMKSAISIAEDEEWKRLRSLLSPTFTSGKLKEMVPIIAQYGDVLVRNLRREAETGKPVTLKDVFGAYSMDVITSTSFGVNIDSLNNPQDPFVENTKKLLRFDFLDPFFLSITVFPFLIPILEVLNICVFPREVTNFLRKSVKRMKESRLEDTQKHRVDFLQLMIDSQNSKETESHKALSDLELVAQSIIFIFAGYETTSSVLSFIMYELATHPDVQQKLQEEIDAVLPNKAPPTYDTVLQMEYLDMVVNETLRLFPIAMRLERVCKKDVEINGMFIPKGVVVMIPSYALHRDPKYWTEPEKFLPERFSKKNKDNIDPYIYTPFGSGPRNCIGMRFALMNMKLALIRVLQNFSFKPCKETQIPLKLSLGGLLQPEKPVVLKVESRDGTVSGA", "assay": "Inhibition of human CYP3A4 expressed in Escherichia coli using diethoxyfluorescein as substrate", "assay_type": "ADME", "outline": "(§2)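 Human CYP isoforms expressed in E. coli; IC50 from n = 3. Probe substrates diethoxyfluorescein and 7-benzyloxyquinoline are stated for CYP3A4.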"}, "[3]": {"assay": "Plasma clearance in beagle dog at 0.05 mg/kg, iv up to 8 hrs by LC-MS/MS analysis", "assay_type": "ADME, organism-based, Canis lupus familiaris", "parameters": "dose 0.05 mg/kg, route intravenous", "outline": "(§3)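 Beagle dogs dosed 0.05 mg/kg intravenously; plasma collected at various time points up to 8 h postdose.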"}, "[4]": {"biological_target": "Beta-2 adrenergic receptor (Homo sapiens, UniProt P07550)", "sequence (P07550 whole entry)": "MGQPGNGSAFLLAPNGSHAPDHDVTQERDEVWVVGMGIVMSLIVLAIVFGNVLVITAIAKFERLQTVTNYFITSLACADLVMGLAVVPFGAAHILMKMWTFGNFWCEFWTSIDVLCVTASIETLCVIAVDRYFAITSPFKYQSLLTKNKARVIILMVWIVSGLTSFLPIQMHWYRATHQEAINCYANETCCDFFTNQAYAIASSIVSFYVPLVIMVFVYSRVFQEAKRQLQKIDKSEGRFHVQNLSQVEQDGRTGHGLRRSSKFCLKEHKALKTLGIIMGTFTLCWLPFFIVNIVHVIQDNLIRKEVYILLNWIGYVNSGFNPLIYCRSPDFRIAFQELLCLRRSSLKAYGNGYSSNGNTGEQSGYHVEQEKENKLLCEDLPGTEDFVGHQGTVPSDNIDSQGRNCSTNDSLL", "assay": "Agonist activity at human beta2 adrenoceptor transfected in CHO cells assessed as cyclic AMP accumulation after 45 mins by fluorescence polarization assay", "assay_type": "functional, cell-based"}, "[5]": {"assay": "Plasma protein binding in rat", "assay_type": "ADME, cell-free", "details": "read-out: PPB (converted); call rule not given here"}, "[6]": {"assay": "Drug metabolism in human hepatocytes at 1 uM after 2 hrs by LC-MS/MS analysis", "assay_type": "ADME, cell-based, Hepatocyte", "details": "read-out: Drug metabolism", "outline": "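Human hepatocytes incubated with substrate at 1 μM for 2 h; percentage turnover of parent determined.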"}, "Hepatocyte [7]": {"tested_on": "Hepatocyte", "assay": "Drug metabolism in human hepatocytes assessed as metabolite M13 formation at 12.5 uM after 2 hrs by LC-MS/MS analysis", "assay_type": "ADME, cell-based", "outline": "as §1"}, "[8]": {"assay": "Ratio of drug uptake from blood to plasma in rat", "assay_type": "ADME", "outline": "(§4)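 In vitro partitioning of the compound into the cellular fraction of rat, dog and human blood, reported as the blood:plasma ratio.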"}, "[9]": {"assay": "Half life in beagle dog at 0.05 mg/kg, iv up to 8 hrs by LC-MS/MS analysis", "assay_type": "ADME, organism-based, Canis lupus familiaris", "parameters": "dose 0.05 mg/kg, route intravenous", "details": "in vivo", "outline": "as §3"}, "[10]": {"biological_target": "5-hydroxytryptamine receptor 1B (Homo sapiens, UniProt P28222)", "sequence (P28222 whole entry)": "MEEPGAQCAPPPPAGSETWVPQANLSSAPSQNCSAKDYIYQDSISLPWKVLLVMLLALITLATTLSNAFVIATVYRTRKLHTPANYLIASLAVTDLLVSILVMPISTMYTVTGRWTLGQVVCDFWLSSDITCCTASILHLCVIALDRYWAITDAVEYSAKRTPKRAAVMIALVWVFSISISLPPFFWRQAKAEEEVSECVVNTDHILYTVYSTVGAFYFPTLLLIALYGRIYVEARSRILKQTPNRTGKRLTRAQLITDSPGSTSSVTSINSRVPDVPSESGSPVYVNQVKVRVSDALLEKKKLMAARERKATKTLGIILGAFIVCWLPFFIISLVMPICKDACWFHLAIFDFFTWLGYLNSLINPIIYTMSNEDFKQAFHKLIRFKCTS", "assay": "Binding affinity to human 5HT1B receptor"}, "[11]": {"biological_target": "T1, 5-hydroxytryptamine receptor 1A (Homo sapiens, UniProt P08908)", "T1 sequence (P08908 whole entry)": "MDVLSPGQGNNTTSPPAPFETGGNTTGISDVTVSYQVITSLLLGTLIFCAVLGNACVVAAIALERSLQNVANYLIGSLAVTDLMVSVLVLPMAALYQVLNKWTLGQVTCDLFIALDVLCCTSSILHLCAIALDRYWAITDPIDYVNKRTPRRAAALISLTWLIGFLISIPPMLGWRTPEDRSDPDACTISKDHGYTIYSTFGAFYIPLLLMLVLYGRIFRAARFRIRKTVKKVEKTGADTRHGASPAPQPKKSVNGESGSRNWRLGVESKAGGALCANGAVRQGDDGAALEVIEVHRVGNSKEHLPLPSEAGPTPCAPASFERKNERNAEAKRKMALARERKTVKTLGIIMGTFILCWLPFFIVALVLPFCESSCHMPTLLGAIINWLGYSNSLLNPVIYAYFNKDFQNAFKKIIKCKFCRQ", "assay": "Binding affinity to human 5HT1A receptor"}, "Cavia porcellus [12]": {"tested_on": "Cavia porcellus", "assay": "Bronchodilatory activity in guinea pig assessed as duration of action of inhibition of histamine-induced bronchoconstriction at EC90 administered via nebulization 2 mins prior to histamine challenge", "assay_type": "functional", "outline": "(§5)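 Conscious guinea pigs, n = 24 per group, given test agonist as a nebulized solution in dimethylacetamide–saline vehicle (2 min nebulization) before histamine (10 mM, nebulized 1.3 min) in a whole-body plethysmograph. PenH recorded for 15 min as index of airway obstruction. Dose expressed as nebulizer concentration; duration taken as time to 50% recovery.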"}, "Hepatocyte [13]": {"tested_on": "Hepatocyte", "assay": "Drug metabolism in human hepatocytes assessed as metabolite M2 formation at 12.5 uM after 2 hrs by LC-MS/MS analysis", "assay_type": "ADME, cell-based", "outline": "as §1"}, "L5178Y [14]": {"tested_on": "L5178Y", "assay": "Genotoxicity against mouse L5178Y cells", "assay_type": "toxicity, cell-based", "outline": "(§6)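 Acetate and 4-biphenylsulfonate salts screened in Ames and mouse lymphoma L5178Y assays, with and without a rat liver metabolic activation system.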"}, "[15]": {"assay": "Oral bioavailability in beagle dog at 0.25 mg/kg up to 8 hrs by LC-MS/MS analysis", "assay_type": "ADME, organism-based, Canis lupus familiaris", "details": "in vivo", "outline": "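Beagle dogs dosed 0.25 mg/kg orally, with 0.05 mg/kg iv reference arm; plasma collected at various time points up to 8 h postdose.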"}, "Cavia porcellus [16]": {"tested_on": "Cavia porcellus", "assay": "Bronchodilatory activity in guinea pig assessed as duration of action of inhibition of histamine-induced bronchoconstriction at 10 times EC90 administered via nebulization 2 mins prior to histamine challenge", "assay_type": "functional", "outline": "as §5"}, "[17]": {"assay": "Binding affinity to guinea pig sigma receptor", "parameters": "species or system Cavia porcellus"}, "[18]": {"assay": "Volume of distribution at steady state in Han Wistar rat at 0.25 mg/kg, iv up to 7 hrs by LC-MS/MS analysis", "assay_type": "ADME, organism-based", "parameters": "dose 0.25 mg/kg, route intravenous", "details": "in vivo, read-out: Vdss", "outline": "(§7)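 Han Wistar rats dosed 0.25 mg/kg intravenously; plasma sampled at various times up to 7 h postdose. Clearance expressed as percentage of liver blood flow.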"}, "Cytochrome P450 2D6": {"biological_target": "Cytochrome P450 2D6 (Homo sapiens, UniProt P10635)", "sequence (P10635 whole entry)": "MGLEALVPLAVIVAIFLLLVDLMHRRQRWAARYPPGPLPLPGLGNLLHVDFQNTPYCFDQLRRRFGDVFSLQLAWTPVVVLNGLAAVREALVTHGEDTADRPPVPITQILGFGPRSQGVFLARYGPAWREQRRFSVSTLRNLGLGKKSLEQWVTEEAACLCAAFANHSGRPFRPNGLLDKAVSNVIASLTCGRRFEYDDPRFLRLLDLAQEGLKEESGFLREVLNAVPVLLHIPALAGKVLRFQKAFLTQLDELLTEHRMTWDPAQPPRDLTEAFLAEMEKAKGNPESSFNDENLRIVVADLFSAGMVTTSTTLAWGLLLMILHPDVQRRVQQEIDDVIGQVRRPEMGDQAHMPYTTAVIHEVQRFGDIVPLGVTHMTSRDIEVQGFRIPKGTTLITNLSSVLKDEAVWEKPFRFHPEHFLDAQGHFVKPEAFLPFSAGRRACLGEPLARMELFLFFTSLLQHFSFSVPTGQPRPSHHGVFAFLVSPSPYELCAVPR", "assay": "Inhibition of human CYP2D6 expressed in Escherichia coli", "assay_type": "ADME", "outline": "as §2"}, "[19]": {"biological_target": "Beta-3 adrenergic receptor (Homo sapiens, UniProt P13945)", "sequence (P13945 whole entry)": "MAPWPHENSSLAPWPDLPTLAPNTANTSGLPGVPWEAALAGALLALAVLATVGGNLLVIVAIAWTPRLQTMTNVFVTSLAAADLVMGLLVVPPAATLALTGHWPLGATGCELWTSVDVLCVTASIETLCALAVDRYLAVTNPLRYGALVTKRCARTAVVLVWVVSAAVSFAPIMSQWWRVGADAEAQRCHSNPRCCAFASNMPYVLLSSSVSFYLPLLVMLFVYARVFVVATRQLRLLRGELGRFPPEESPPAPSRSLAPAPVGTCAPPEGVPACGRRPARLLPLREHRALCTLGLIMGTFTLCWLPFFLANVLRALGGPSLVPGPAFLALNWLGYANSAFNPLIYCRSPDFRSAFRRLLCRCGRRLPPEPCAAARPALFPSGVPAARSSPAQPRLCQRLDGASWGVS", "assay": "Agonist activity at human beta3 adrenoceptor transfected in CHO cells assessed as cyclic AMP accumulation after 45 mins by fluorescence polarization assay", "assay_type": "cell-based"}, "L5178Y [20]": {"tested_on": "L5178Y", "assay": "Genotoxicity against mouse L5178Y cells in presence of rat liver metabolic activation system", "assay_type": "toxicity, cell-based", "outline": "as §6"}, "Cytochrome P450 2C19": {"biological_target": "Cytochrome P450 2C19 (Homo sapiens, UniProt P33261)", "sequence (P33261 whole entry)": "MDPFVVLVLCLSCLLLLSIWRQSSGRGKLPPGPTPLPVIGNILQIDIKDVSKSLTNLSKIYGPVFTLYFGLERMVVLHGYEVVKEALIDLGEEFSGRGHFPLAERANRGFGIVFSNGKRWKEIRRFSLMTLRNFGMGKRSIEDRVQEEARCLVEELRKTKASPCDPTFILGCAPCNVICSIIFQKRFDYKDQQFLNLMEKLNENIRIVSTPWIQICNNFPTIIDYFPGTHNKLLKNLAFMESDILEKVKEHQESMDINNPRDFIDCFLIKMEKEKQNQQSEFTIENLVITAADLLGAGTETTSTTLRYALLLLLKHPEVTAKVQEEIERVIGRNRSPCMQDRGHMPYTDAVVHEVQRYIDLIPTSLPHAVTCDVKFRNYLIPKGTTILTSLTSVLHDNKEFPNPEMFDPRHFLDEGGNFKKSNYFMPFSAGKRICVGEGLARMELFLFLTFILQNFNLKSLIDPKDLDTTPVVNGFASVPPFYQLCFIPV", "assay": "Inhibition of human CYP2C19 expressed in Escherichia coli", "assay_type": "ADME", "outline": "as §2"}, "[21]": {"assay": "Half life in Han Wistar rat at 0.25 mg/kg, iv up to 7 hrs by LC-MS/MS analysis", "assay_type": "ADME, organism-based", "parameters": "dose 0.25 mg/kg, route intravenous", "details": "in vivo", "outline": "as §7"}, "Salmonella typhimurium [22]": {"tested_on": "Salmonella typhimurium", "assay": "Genotoxicity in Salmonella typhimurium by Ames assay", "assay_type": "toxicity, organism-based", "details": "salmonella enterica subsp. enterica serovar typhimurium", "outline": "as §6"}, "Hepatocyte [23]": {"tested_on": "Hepatocyte", "assay": "Drug metabolism in human hepatocytes assessed as metabolite M15 formation at 12.5 uM after 2 hrs by LC-MS/MS analysis", "assay_type": "ADME, cell-based", "outline": "as §1"}, "[24]": {"biological_target": "Beta-1 adrenergic receptor (Homo sapiens, UniProt P08588)", "sequence (P08588 whole entry)": "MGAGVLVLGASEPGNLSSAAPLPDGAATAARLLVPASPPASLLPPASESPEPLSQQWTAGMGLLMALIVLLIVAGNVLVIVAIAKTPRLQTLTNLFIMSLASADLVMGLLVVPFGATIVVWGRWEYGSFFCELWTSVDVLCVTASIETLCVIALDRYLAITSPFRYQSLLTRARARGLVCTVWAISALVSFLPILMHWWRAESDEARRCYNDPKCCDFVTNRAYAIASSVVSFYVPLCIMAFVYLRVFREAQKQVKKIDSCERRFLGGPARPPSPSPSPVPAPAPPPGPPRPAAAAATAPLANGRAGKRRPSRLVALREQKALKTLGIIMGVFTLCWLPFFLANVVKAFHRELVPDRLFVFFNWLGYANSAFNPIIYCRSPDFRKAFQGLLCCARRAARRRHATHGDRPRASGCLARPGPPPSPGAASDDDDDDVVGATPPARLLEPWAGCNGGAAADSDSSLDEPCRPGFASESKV", "assay": "Agonist activity at human beta1 adrenoceptor transfected in CHO cells assessed as cyclic AMP accumulation after 45 mins by fluorescence polarization assay", "assay_type": "cell-based"}, "[25]": {"assay": "Plasma protein binding in human", "assay_type": "ADME, cell-free", "details": "read-out: PPB (converted)"}, "Rattus norvegicus": {"tested_on": "Rattus norvegicus", "assay": "Clearance in Han Wistar rat at 0.25 mg/kg, iv up to 7 hrs by LC-MS/MS analysis relative to liver blood flow", "assay_type": "ADME, organism-based", "parameters": "dose 0.25 mg/kg, route intravenous", "details": "in vivo", "outline": "as §7"}, "[26]": {"assay": "Plasma protein binding in dog", "assay_type": "ADME, cell-free, Canis lupus familiaris", "details": "read-out: PPB (converted)"}, "[27]": {"assay": "Ratio of drug uptake from blood to plasma in dog", "assay_type": "ADME, Canis lupus familiaris", "outline": "as §4"}, "Salmonella typhimurium [28]": {"tested_on": "Salmonella typhimurium", "assay": "Genotoxicity in Salmonella typhimurium by Ames assay in presence of rat liver metabolic activation system", "assay_type": "toxicity, organism-based", "details": "salmonella enterica subsp. enterica serovar typhimurium", "outline": "as §6"}, "[29]": {"assay": "Plasma clearance in Han Wistar rat at 0.25 mg/kg, iv up to 7 hrs by LC-MS/MS analysis", "assay_type": "ADME, organism-based", "parameters": "dose 0.25 mg/kg, route intravenous", "outline": "as §7"}, "Hepatocyte [30]": {"tested_on": "Hepatocyte", "assay": "Drug metabolism in human hepatocytes assessed as metabolite M11 formation at 12.5 uM after 2 hrs by LC-MS/MS analysis", "assay_type": "ADME, cell-based", "outline": "as §1"}}, "data": [{"smiles": "CC(=O)O.O=S(=O)(c1cccc(CCCCOCCCCCCNC[C@H](O)c2ccc(O)c(CO)c2)c1)C1CCCC1", "values": [{"measurement": "Drug metabolism", "setting": "Hepatocyte [1]", "result": "Active"}, {"measurement": "Drug metabolism", "setting": "Hepatocyte [2]", "result": "Active"}, {"measurement": "IC50", "setting": "Cytochrome P450 3A4", "result": 1600, "unit": "nM"}, {"measurement": "clearance", "setting": "[3]", "result": 3.7, "unit": "mL/min/kg"}, {"measurement": "EC50", "setting": "[4]", "result": 2, "unit": "nM"}, {"measurement": "fraction unbound", "setting": "[5]", "result": 0.02}, {"measurement": "metabolised at 2 h, 1 µM", "setting": "[6]", "result": 90, "unit": "%"}, {"measurement": "Drug metabolism", "setting": "Hepatocyte [7]", "result": "Active"}, {"measurement": "blood plasma ratio", "setting": "[8]", "result": 1.3}, {"measurement": "half-life", "setting": "[9]", "result": 24, "unit": "min"}, {"measurement": "IC50", "setting": "[10]", "result": 100, "unit": "nM"}, {"measurement": "IC50", "setting": "[11]", "result": 100, "unit": "nM"}, {"measurement": "Time", "setting": "Cavia porcellus [12]", "result": 20, "unit": "h"}, {"measurement": "Drug metabolism", "setting": "Hepatocyte [13]", "result": "Active"}, {"measurement": "Activity", "setting": "L5178Y [14]", "result": "Non-toxic"}, {"measurement": "bioavailability", "setting": "[15]", "result": 3, "unit": "%"}, {"measurement": "Time", "setting": "Cavia porcellus [16]", "result": ">24", "unit": "h"}, {"measurement": "pIC50", "setting": "[17]", "result": 6.8}, {"measurement": "Vd", "setting": "[18]", "result": 1.1, "unit": "L/kg"}, {"measurement": "IC50", "setting": "Cytochrome P450 2D6", "result": 6400, "unit": "nM"}, {"measurement": "EC50", "setting": "[19]", "result": 794, "unit": "nM"}, {"measurement": "Activity", "setting": "L5178Y [20]", "result": "Non-toxic"}, {"measurement": "IC50", "setting": "Cytochrome P450 2C19", "result": "> 10000", "unit": "nM"}, {"measurement": "half-life", "setting": "[21]", "result": 30, "unit": "min"}, {"measurement": "Activity", "setting": "Salmonella typhimurium [22]", "result": "Non-toxic"}, {"measurement": "Drug metabolism", "setting": "Hepatocyte [23]", "result": "Active"}, {"measurement": "EC50", "setting": "[24]", "result": 501, "unit": "nM"}, {"measurement": "fraction unbound", "setting": "[25]", "result": 0.02}, {"measurement": "CL", "setting": "Rattus norvegicus", "result": 62, "unit": "%"}, {"measurement": "fraction unbound", "setting": "[26]", "result": 0.03}, {"measurement": "blood plasma ratio", "setting": "[27]", "result": 0.6}, {"measurement": "Activity", "setting": "Salmonella typhimurium [28]", "result": "Non-toxic"}, {"measurement": "clearance", "setting": "[29]", "result": 53, "unit": "mL/min/kg"}, {"measurement": "Drug metabolism", "setting": "Hepatocyte [30]", "result": "Active"}]}]}
